Source: ChEMBL document CHEMBL4002592, “Piperlongumine derived cyclic sulfonamides (sultams): Synthesis and in vitro exploration for therapeutic potential against HeLa cancer cell lines” (2017)
Counter-ions that a name gives are not always drawn.

Columns and labels:
Type in all cases: functional
HeLa [1] = assay: Cytotoxicity against human HeLa cells assessed as cell growth at 10^-4 M after 48 hrs by SRB assay relative to control; conditions: read-out: Activity
How it was run: (§1)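 HeLa (NCI source) kept in RPMI 1640 with 10% FBS and 2 mM L-glutamine, 37°C, 5% CO2. Cells seeded at 5,000/well, incubated overnight, then exposed 48 h to drug at final 10^-4 to 10^-7 M from 10^-2 M DMSO stock. Fixed with 10% TCA, stained with 0.4% SRB for 20 min, dye dissolved in 10 mM Tris, OD 540 nm. % growth = 100×(T–T₀)/(C–T₀). Mean of three experiments.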

HeLa [2] = assay: Cytotoxicity against human HeLa cells assessed as cell growth at 10^-6 M after 48 hrs by SRB assay relative to control; conditions: read-out: Activity; how it was run: as §1
HeLa [3] = assay: Cytotoxicity against human HeLa cells assessed as growth inhibition after 48 hrs by SRB assay
How it was run: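 HeLa in RPMI 1640/10% FBS/2 mM glutamine, seeded at 5,000 cells/well overnight, then treated 48 h at final 10^-4 to 10^-7 M (DMSO stock 10^-2 M). Read by SRB: TCA fixation, 0.4% SRB stain, Tris solubilisation, OD 540 nm. Growth corrected for time-zero OD. Mean % growth plotted against molar concentration; GI50 taken as the concentration giving 50% growth inhibition.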

HeLa [4] = assay: Cytotoxicity against human HeLa cells assessed as cell growth at 10^-5 M after 48 hrs by SRB assay relative to control; conditions: read-out: Activity; how it was run: as §1
HeLa [5] = assay: Cytotoxicity against human HeLa cells assessed as cell growth at 10^-7 M after 48 hrs by SRB assay relative to control; conditions: read-out: Activity; how it was run: as §1

SMILES	growth at 100 µM (HeLa [1]) [%]	growth at 1 µM (HeLa [2]) [%]	GI50 (HeLa [3]) [µM]	growth inhibition (GI) (HeLa [3])	growth at 10 µM (HeLa [4]) [%]	growth at 0.1 µM (HeLa [5]) [%]
COc1cccc(/C=C/C(=O)N2CCC=CS2(=O)=O)c1	-79.7	92.2	23.7	Dose-dependent effect	68.7	90.8
O=C(/C=C/c1ccccc1F)N1CCC=CS1(=O)=O	-75.3	62.3	13.7	Dose-dependent effect	52.4	78.5
O=C(/C=C/c1cccs1)N1CCC=CS1(=O)=O	-75.3	74.2	18.8	Dose-dependent effect	53.4	92.1
Cc1cccc(/C=C/C(=O)N2CCC=CS2(=O)=O)c1	-67.1	89.5	20.7	Dose-dependent effect	35	99.9
COc1cccc2c1C(=O)c1c(O)c3c(c(O)c1C2=O)C[C@@](O)(C(=O)CO)C[C@@H]3O[C@H]1C[C@H](N)[C@H](O)[C@H](C)O1 [DOXORUBICIN HYDROCHLORIDE]	-84.6	-82.9	< 0.1	–	-84.1	-76.8
O=C(/C=C/c1c(Cl)nc2ccccn12)N1CCC=CS1(=O)=O	-78.5	59	8.2	Dose-dependent effect	20.6	87
COc1cc(/C=C/C(=O)N2CCC=CS2(=O)=O)cc(OC)c1OC	-80.6	71.4	14.3	Dose-dependent effect	46.8	79.8
COc1ccccc1/C=C/C(=O)N1CCC=CS1(=O)=O	-80.1	35	0.1	Dose-dependent effect	14.6	76.7
COc1cc(/C=C/C(=O)N2CCC=CS2(=O)=O)cc(OC)c1	-78.4	32.5	< 0.1	Dose-dependent effect	-60.1	82.5
O=C(/C=C/c1cccc(-c2ccccc2)c1)N1CCC=CS1(=O)=O	-63	86.5	19.8	Dose-dependent effect	32.9	97.6
O=C(c1cccc(Cl)c1)N1CCC=CS1(=O)=O	10.8	86.7	45.4	Dose-dependent effect	55.4	100
Cc1ccc(/C=C/C(=O)N2CCC=CS2(=O)=O)cc1	-33.5	81.4	18.6	Dose-dependent effect	26.3	86.8
O=C(/C=C/c1cccc(C(F)(F)F)c1)N1CCC=CS1(=O)=O	-64.8	86.3	19.6	Dose-dependent effect	34.9	95.5
Cc1ccc(C(=O)N2CCC=CS2(=O)=O)cc1[N+](=O)[O-]	-11.2	93.7	39.2	Dose-dependent effect	67.6	97.1
O=C(/C=C/c1cccc(F)c1)N1CCC=CS1(=O)=O	-69	42.4	< 0.1	Dose-dependent effect	-39.2	96.8
O=C(/C=C/c1ccoc1)N1CCC=CS1(=O)=O	-78.1	80.2	20.3	Dose-dependent effect	57.7	92
O=C(/C=C/c1ccc(Cl)cc1)N1CCC=CS1(=O)=O	-30.5	80.2	26.4	Dose-dependent effect	53.5	90.7
COc1ccc(/C=C/C(=O)N2CCC=CS2(=O)=O)cc1	-55.3	83.8	24.4	Dose-dependent effect	68.1	84.7
O=C(/C=C/c1ccc([N+](=O)[O-])cc1)N1CCC=CS1(=O)=O	-71.6	90.4	24.4	Dose-dependent effect	59	100
O=C(/C=C/c1c[nH]c2ccc(F)cc12)N1CCC=CS1(=O)=O	-48	87.6	18.8	Dose-dependent effect	25.3	90.4
